One block for each compound: values may come before it. Activity calls are given as the source filed them. The calls are words filed in the database; no cut-off is given here.
Legend:
[1] = tested on: HCT-116; test: Antiproliferative activity against human HCT116 cells by MTT assay; type: functional, cell-based
[2] = tested on: LN-229; test: Antiproliferative activity against human LN229 cells by MTT assay; type: functional, cell-based
[3] = tested on: A2780; test: Antiproliferative activity against human A2780 cells by MTT assay; type: functional, cell-based
[4] = tested on: LoVo; test: Antiproliferative activity against human LoVo cells by MTT assay; type: functional, cell-based
[5] = tested on: HEK293; test: Antiproliferative activity against human HEK293 cells by MTT assay; type: cell-based
[6] = tested on: HT-29; test: Antiproliferative activity against human HT-29 cells by MTT assay; type: functional, cell-based
[7] = tested on: PC-3; test: Antiproliferative activity against human PC3 cells by MTT assay; type: functional, cell-based
[8] = tested on: MDA-MB-231; test: Antiproliferative activity against human MDA-MB-231 cells by MTT assay; type: functional, cell-based
[9] = tested on: MCF7; test: Antiproliferative activity against human MCF7 cells by MTT assay; type: functional, cell-based
[10] = tested on: DU-145; test: Antiproliferative activity against human DU145 cells by MTT assay; type: functional, cell-based
[11] = tested on: HCT-15; test: Antiproliferative activity against human HCT15 cells by MTT assay; type: functional, cell-based
[12] = tested on: HCT-116; test: Cytotoxicity against human HCT116 cells assessed as reduction in cell confluence at 10 to 30 uM after 20 hrs; type: functional, cell-based
[13] = tested on: HCT-116; test: Induction of apoptosis in human HCT116 cells assessed as chromatin condensation at 5 to 10 uM after 48 hrs by DAPI staining-based fluorescent microscopic analysis; type: functional, cell-based
Summary of the method: (§1)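 HCT116 cells given 5 or 10 μM, or vehicle, for 24 or 48 h. Cells fixed and stained with DAPI. Condensed and fragmented nuclei assessed by fluorescence microscopy at 40X.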

[14] = tested on: HCT-116; test: Induction of apoptosis in human HCT116 cells assessed as viable cells at 10 uM after 24 hrs by Alexa Fluor 488 Annexin V/MitoTracker red staining-based flow cytometric analysis (reference value: 92.5%); type: functional; conditions: HCT-116, 24 h, read-out: Activity
[15] = tested on: HCT-116; test: Induction of apoptosis in human HCT116 cells assessed as apoptotic cells at 20 uM after 24 hrs by Alexa Fluor 488 Annexin V/MitoTracker red staining-based flow cytometric analysis (reference value: 7.48%); type: functional
[16] = tested on: HCT-116; test: Induction of apoptosis in human HCT116 cells assessed as apoptotic cells at 10 uM after 24 hrs by Alexa Fluor 488 Annexin V/MitoTracker red staining-based flow cytometric analysis (reference value: 7.48%); type: functional
[17] = tested on: HCT-116; test: Cell cycle arrest in human HCT116 cells assessed as G1 phase accumulation at 20 uM after 24 hrs by propidium iodide staining-based flow cytometric analysis (reference value: 78.7%); type: functional
[18] = tested on: HCT-116; test: Inhibition of colony formation in human HCT116 cells assessed as decrease in colony size at 5 to 20 uM; type: functional, cell-based
Summary of the method: (§2)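 HCT116 colony formation assay with 5, 10 or 20 μM, or vehicle. Colony number, density and size recorded. Three independent repeats.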

[19] = tested on: LoVo; test: Cytotoxicity against human LoVo cells at 1 to 30 uM incubated for 72 hrs by inverted microscopy
[20] = tested on: HCT-116; test: Cell cycle arrest in human HCT116 cells assessed as G2 phase accumulation at 10 uM after 24 hrs by propidium iodide staining-based flow cytometric analysis (reference value: 7.56%); type: functional
[21] = tested on: HCT-116; test: Induction of apoptosis in human HCT116 cells assessed as nuclear fragmentation at 5 to 10 uM after 24 hrs by DAPI staining-based fluorescent microscopic analysis; type: functional, cell-based; summary of the method: as §1
[22] = tested on: HCT-116; test: Cell cycle arrest in human HCT116 cells assessed as subG1 phase accumulation at 20 uM after 24 hrs by propidium iodide staining-based flow cytometric analysis (reference value: 3.81%); type: functional
[23] = tested on: HCT-15; test: Cytotoxicity against human HCT15 cells at 1 to 30 uM incubated for 72 hrs by inverted microscopy
[24] = tested on: HCT-116; test: Inhibition of colony formation in human HCT116 cells assessed as decrease in reduction in mean colony formation rate at 5 to 20 uM; type: functional, cell-based; summary of the method: as §2
[25] = tested on: HCT-116; test: Induction of apoptosis in human HCT116 cells assessed as viable cells at 5 uM after 24 hrs by Alexa Fluor 488 Annexin V/MitoTracker red staining-based flow cytometric analysis (reference value: 92.5%); type: functional; conditions: HCT-116, 24 h, read-out: Activity
[26] = tested on: HCT-116; test: Cell cycle arrest in human HCT116 cells assessed as G2 phase accumulation at 5 uM after 24 hrs by propidium iodide staining-based flow cytometric analysis (reference value: 7.56%); type: functional
[27] = tested on: HCT-116; test: Induction of apoptosis in human HCT116 cells after 24 hrs by Alexa Fluor 488 Annexin V/MitoTracker red staining-based flow cytometric analysis; type: functional, cell-based
[28] = tested on: HCT-116; test: Induction of apoptosis in human HCT116 cells assessed as apoptotic cells at 5 uM after 24 hrs by Alexa Fluor 488 Annexin V/MitoTracker red staining-based flow cytometric analysis (reference value: 7.48%); type: functional
[29] = tested on: HCT-116; test: Cell cycle arrest in human HCT116 cells assessed as G2 phase accumulation at 20 uM after 24 hrs by propidium iodide staining-based flow cytometric analysis (reference value: 7.56%); type: functional
[30] = tested on: HCT-116; test: Induction of apoptosis in human HCT116 cells assessed as viable cells at 30 uM after 24 hrs by Alexa Fluor 488 Annexin V/MitoTracker red staining-based flow cytometric analysis (reference value: 92.5%); type: functional; conditions: HCT-116, 24 h, read-out: Activity
[31] = tested on: HCT-116; test: Induction of apoptosis in human HCT116 cells assessed as nuclear condensation at 5 to 10 uM after 24 hrs by DAPI staining-based fluorescent microscopic analysis; type: functional, cell-based; summary of the method: as §1
[32] = tested on: HCT-116; test: Cell cycle arrest in human HCT116 cells assessed as S phase accumulation at 5 uM after 24 hrs by propidium iodide staining-based flow cytometric analysis (reference value: 9.18%); type: functional
[33] = tested on: HCT-116; test: Cell cycle arrest in human HCT116 cells assessed as S phase accumulation at 10 uM after 24 hrs by propidium iodide staining-based flow cytometric analysis (reference value: 9.18%); type: functional
[34] = tested on: HCT-116; test: Cytotoxicity against human HCT116 cells assessed as cell confluence at 10 to 30 uM up to 72 hrs (reference value: 60%); type: functional
[35] = tested on: HCT-116; test: Cell cycle arrest in human HCT116 cells assessed as subG1 phase accumulation at 5 uM after 24 hrs by propidium iodide staining-based flow cytometric analysis (reference value: 3.81%); type: functional
[36] = tested on: HCT-116; test: Cell cycle arrest in human HCT116 cells assessed as G1 phase accumulation at 10 uM after 24 hrs by propidium iodide staining-based flow cytometric analysis (reference value: 78.7%); type: functional
[37] = tested on: HCT-116; test: Cell cycle arrest in human HCT116 cells assessed as G1 phase accumulation at 5 uM after 24 hrs by propidium iodide staining-based flow cytometric analysis (reference value: 78.7%); type: functional
[38] = tested on: HCT-116; test: Cytotoxicity against human HCT116 cells at 1 to 30 uM incubated for 72 hrs by inverted microscopy
[39] = tested on: HCT-116; test: Cell cycle arrest in human HCT116 cells assessed as sub G1 phase accumulation after 24 hrs by propidium iodide staining-based flow cytometric analysis; type: functional
[40] = tested on: HCT-116; test: Cell cycle arrest in human HCT116 cells assessed as subG1 phase accumulation at 10 uM after 24 hrs by propidium iodide staining-based flow cytometric analysis (reference value: 3.81%); type: functional
[41] = tested on: HCT-116; test: Induction of apoptosis in human HCT116 cells assessed as apoptotic cells at 30 uM after 24 hrs by Alexa Fluor 488 Annexin V/MitoTracker red staining-based flow cytometric analysis (reference value: 7.48%); type: functional
[42] = tested on: HEK293; test: Cytotoxicity against human HEK293 cells at 1 to 30 uM incubated for 72 hrs by inverted microscopy; conditions: hek293, 72 h
[43] = tested on: HCT-116; test: Induction of apoptosis in human HCT116 cells assessed as viable cells at 20 uM after 24 hrs by Alexa Fluor 488 Annexin V/MitoTracker red staining-based flow cytometric analysis (reference value: 92.5%); type: functional; conditions: HCT-116, 24 h, read-out: Activity
[44] = tested on: HCT-116; test: Cell cycle arrest in human HCT116 cells assessed as S phase accumulation at 20 uM after 24 hrs by propidium iodide staining-based flow cytometric analysis (reference value: 9.18%); type: functional

- IC50 [1]: 40.8 µM
- IC50 [3]: 19.6 µM
- IC50 [4]: 33.4 µM
- IC50 [6]: 19.4 µM
- IC50 [7]: 65.2 µM
- IC50 [8]: 77.9 µM
- IC50 [9]: 72.1 µM
- IC50 [10]: 73.4 µM
- IC50 [11]: 12.8 µM
Structure (SMILES): COc1cc2cc3c(N)n[nH]c3nc2cc1OC
- IC50 [2]: 26 µM
- IC50 [5]: 81.1 µM

- IC50 [1]: 57 µM
- IC50 [3]: 35.8 µM
- IC50 [4]: 55.6 µM
- IC50 [6]: 85.2 µM
- IC50 [7]: > 100 µM
- IC50 [8]: 62.3 µM
- IC50 [9]: 49.5 µM
- IC50 [10]: 76.5 µM
- IC50 [11]: 69.3 µM
Structure (SMILES): COc1ccc2nc3[nH]nc(N)c3cc2c1
- IC50 [2]: 93.7 µM
- IC50 [5]: > 100 µM

- IC50 [1]: 2.3 µM
- IC50 [3]: 56.6 µM
- IC50 [4]: 10.2 µM
- IC50 [6]: 3.9 µM
- IC50 [7]: 87.1 µM
- IC50 [8]: 50.6 µM
- IC50 [9]: 59.2 µM
- IC50 [10]: 53.4 µM
- IC50 [11]: 9.6 µM
Structure (SMILES): COc1ccc2cc3c(N)n[nH]c3nc2c1
- Activity [12]: Active
- Activity [13]: Active
- viability at 10 µM [14]: 68.1%
- Activity [15]: 34%
- Activity [16]: 31.8%
- Activity [17]: 33.5%
- inhibition [18]: Active
- Activity [19]: Active
- IC50 [2]: 7.8 µM
- Activity [20]: 5.3%
- Activity [21]: Active
- Activity [22]: 55.9%
- Activity [23]: Active
- inhibition [24]: Active
- viability at 5 µM [25]: 77%
- Activity [26]: 1.37%
- Activity [27]: Dose-dependent effect
- IC50 [5]: 45.8 µM
- Activity [28]: 22.9%
- Activity [29]: 0.6%
- viability at 30 µM [30]: 46.7%
- Activity [31]: Active
- Activity [32]: 14.5%
- Activity [33]: 15.1%
- Activity [34]: <=20%
- Activity [35]: 22.4%
- Activity [36]: 45.9%
- Activity [37]: 59.3%
- Activity [38]: Active
- Activity [39]: Dose-dependent effect
- Activity [40]: 32%
- Activity [41]: 53.3%
- Activity [42]: Non-Toxic
- viability at 20 µM [43]: 66%
- Activity [44]: 7.99%

Continued, compound first:

Structure (SMILES): Nc1n[nH]c2nc3cc(Cl)ccc3cc12
- IC50 [1]: 56.6 µM
- IC50 [2]: 58.6 µM
- IC50 [3]: 59.9 µM
- IC50 [4]: 77.5 µM
- IC50 [5]: 36.6 µM
- IC50 [6]: 42.3 µM
- IC50 [7]: > 100 µM
- IC50 [8]: 89.9 µM
- IC50 [9]: > 100 µM
- IC50 [10]: > 100 µM
- IC50 [11]: 44.8 µM

Structure (SMILES): Nc1n[nH]c2nc3c(ccc4ccccc43)cc12
- IC50 [1]: 76.1 µM
- IC50 [2]: 54.3 µM
- IC50 [3]: 13.5 µM
- IC50 [4]: 80.6 µM
- IC50 [5]: > 100 µM
- IC50 [6]: 98.7 µM
- IC50 [7]: 59.7 µM
- IC50 [8]: > 100 µM
- IC50 [9]: 73.6 µM
- IC50 [10]: > 100 µM
- IC50 [11]: 68.6 µM

Structure (SMILES): Nc1[nH]nc2nc3ccccc3cc12
- IC50 [1]: 67.7 µM
- IC50 [2]: 7.8 µM
- IC50 [3]: 83.9 µM
- IC50 [4]: 88.6 µM
- IC50 [5]: > 100 µM
- IC50 [6]: 95.7 µM
- IC50 [7]: > 100 µM
- IC50 [8]: > 100 µM
- IC50 [9]: 81.5 µM
- IC50 [10]: > 100 µM
- IC50 [11]: 58.6 µM

Structure (SMILES): Cc1ccc2[nH]c3nnc(N)c-3cc2c1
- IC50 [1]: > 100 µM
- IC50 [2]: 61.2 µM
- IC50 [3]: 98.3 µM
- IC50 [4]: 89.6 µM
- IC50 [5]: > 100 µM
- IC50 [6]: 32.9 µM
- IC50 [7]: > 100 µM
- IC50 [8]: > 100 µM
- IC50 [9]: > 100 µM
- IC50 [10]: > 100 µM
- IC50 [11]: > 100 µM

Structure (SMILES): Cc1cc2cc3c(N)[nH]nc3nc2cc1C
- IC50 [1]: > 100 µM
- IC50 [2]: 38.9 µM
- IC50 [3]: > 100 µM
- IC50 [4]: > 100 µM
- IC50 [5]: > 100 µM
- IC50 [6]: > 100 µM
- IC50 [7]: > 100 µM
- IC50 [8]: > 100 µM
- IC50 [9]: 78.8 µM
- IC50 [10]: > 100 µM
- IC50 [11]: > 100 µM

From ChEMBL document CHEMBL4118229, “lH-Pyrazolo[3,4-b]quinolin-3-amine derivatives inhibit growth of colon cancer cells via apoptosis and sub G1 cell cycle arrest” (Bioorg Med Chem Lett, 2018)
